In experiment [1] the target is Signal transducer and activator of transcription 3 (Mus musculus) (UniProt P42227). The experiment is described as follows: Inhibition of STAT3 expression in LPS-treated mouse J774.A1 cells at 50 to 200 nM treated for 1 hr by Western blot analysis. It counts as cell-based. The note with it: dose 50-200 nM. The method, boiled down: (§1)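 J774A.1 cells pretreated with LPS and compound, lysed in RIPA. pSTAT1, STAT1, pSTAT3, STAT3, pSTAT5 and STAT5 detected by SDS-PAGE western blot with ECL.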
A general note: A western blot detects proteins with antibodies after separation by electrophoresis.

The target in experiment [2] is NLR family CARD domain-containing protein 4 (Mus musculus) (UniProt Q3UP24). The experiment is described as follows: Inhibition of NLRC4 inflammasome activation in mouse BMDM cells assessed as reduction in LPS-stimulated IL-1beta level at 50 to 200 nM pretreated for 1 hr followed by FLA-ST Ultrapure treatment for 4 hrs by ELISA. It counts as cell-based. The conditions noted are these: dose 50-200 nM, time 5.0 hrs. The method, boiled down:
(§2)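 BMDMs (RPMI 1640, 10% FBS, Glutamax, 20 ng mL−1 M-CSF) primed with 0.5 μg mL−1 LPS for 3 h, then compound for 1 h. Stimulated 4 h with FLA-ST Ultrapure 2.5 μg mL−1 (NLRC4) or poly(dA/dT) 0.25 μg mL−1 (AIM2). IL-1β measured by ELISA.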

The subject of experiment [3] is Mus musculus. The experiment is described as follows: Anti-colitis activity against DSS-induced ulcerative colitis mouse model assessed as decrease in hemafecia at 0.2 to 0.6 mg/kg, ip treated every 72 hrs for 9 days. In kind it is functional, organism-based. The note with it: dose 0.2-0.6 mg/kg, time 9.0 day. An outline of the steps: (§3)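 Mice given 2.5% DSS water days 1–7, then water to day 9. Dosing: i.p. 0.2 or 0.6 mg kg−1 in 50% PEG300 on days 2, 5, 8. Body weight and fecal occult blood scored daily. Colon length measured after sacrifice on day 9. Mean ± s.e.m.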

The target of experiment [4] is T1, Interferon-inducible protein AIM2 (Mus musculus) (UniProt Q91VJ1).
T1 sequence (whole entry): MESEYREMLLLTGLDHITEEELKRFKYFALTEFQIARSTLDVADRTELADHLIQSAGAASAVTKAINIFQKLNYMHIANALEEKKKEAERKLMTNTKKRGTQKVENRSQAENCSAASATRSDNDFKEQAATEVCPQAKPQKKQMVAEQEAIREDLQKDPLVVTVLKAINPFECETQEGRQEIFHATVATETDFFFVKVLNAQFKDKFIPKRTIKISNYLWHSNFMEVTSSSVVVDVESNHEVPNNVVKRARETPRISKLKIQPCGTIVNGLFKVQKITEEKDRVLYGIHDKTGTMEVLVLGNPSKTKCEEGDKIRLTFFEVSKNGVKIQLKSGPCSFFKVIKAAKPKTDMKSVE
The experiment is described as follows: Inhibition of AIM2 inflammasome activation in mouse BMDM cells assessed as reduction in LPS-stimulated IL-1beta level at 50 to 200 nM pretreated for 1 hr followed by poly(dA/dT) treatment for 4 hrs by ELISA. In kind it is cell-based. The conditions noted are these: dose 50-200 nM, time 5.0 hrs. The method, boiled down:
as §2

The target of experiment [5] is NACHT, LRR and PYD domains-containing protein 3 (Mus musculus) (UniProt Q8R4B8). The experiment can be described thus: Inhibition of NLRP3 inflammasome activation in mouse J774.A1 cells assessed as NLRP3 ubiquitination at 100 nM pretreated for 1 hr followed by nigericin treatment for 1 hr. The conditions noted are these: time 2.0 hrs.
Experiment [6] deals with Colon. The experiment can be described thus: Downregulation of IL-6 level in colon tissue of DSS-induced ulcerative colitis mouse model at 0.2 to 0.6 mg/kg, ip treated every 72 hrs for 9 days by ELISA. It counts as functional, organism-based. The conditions noted are these: dose 0.2-0.6 mg/kg, time 9.0 day. The method, boiled down: (§4)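 Colitis induced with 2.5% DSS in drinking water on days 1–7, plain water days 8–9. Compound given i.p. at 0.2 and 0.6 mg kg−1 in 50% PEG300 on days 2, 5 and 8. Mice killed on day 9; colon tissue cytokines measured by ELISA. Mean ± s.e.m.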

In experiment [7] the test system is Mus musculus. The experiment can be described thus: Anti-colitis activity against DSS-induced ulcerative colitis mouse model assessed as increase in body weight at 0.2 to 0.6 mg/kg, ip treated every 72 hrs for 9 days. It counts as functional, organism-based. The conditions noted are these: dose 0.2-0.6 mg/kg, time 9.0 day. An outline of the steps:
as §3

Experiment [8] deals with NACHT, LRR and PYD domains-containing protein 3 (Mus musculus) (UniProt Q8R4B8). The experiment can be described thus: Inhibition of NLRP3 inflammasome activation in mouse J774.A1 cells assessed as reduction in cleaved GSDMD production at 50 to 200 nM pretreated for 1 hr followed by nigericin treatment for 1 hr by Western blot analysis. It counts as cell-based. The note with it: dose 50-200 nM, time 2.0 hrs. An outline of the steps: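 J774A.1 cells, LPS 1 μg mL−1 for 5 h, compound exposure, nigericin 10 μM 1 h. RIPA lysis with protease inhibitor and BCA quantitation, then SDS-PAGE/PVDF. Blocked 5% milk, primary antibodies overnight at 4 °C, HRP secondaries, ECL detection.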

In the next experiment the test system is J774.A1. The experiment is described as follows: Inhibition of STAT5 expression in LPS-treated mouse J774.A1 cells assessed as reduction in STAT5 phosphorylation at 50 to 200 nM treated for 1 hr by Western blot analysis. The conditions noted are these: dose 50-200 nM. It counts as cell-based. The method, boiled down: as §1
For a further experiment, the system named is Intestine. The experiment is described as follows: Anti-colitis activity against DSS-induced ulcerative colitis mouse model assessed as decrease in STAT-1 level in intestinal tissue at 0.2 to 0.6 mg/kg, ip treated every 72 hrs for 9 days by Western blot analysis. In kind it is functional, organism-based. The conditions noted are these: dose 0.2-0.6 mg/kg, time 9.0 day. An outline of the steps:
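DSS model (2.5% in drinking water days 1–7, water days 8–9). Dosing was i.p. at 0.2 and 0.6 mg kg−1 in 50% PEG300 on days 2, 5, 8. Intestinal tissue taken at sacrifice on day 9. Lysed in RIPA with protease inhibitor and BCA-quantified, then run on SDS-PAGE/PVDF and probed for STAT1, STAT3, STAT5 and caspase-1. ECL detection.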

In experiment [9] the test system is Colon. The experiment is described as follows: Anti-colitis activity against DSS-induced ulcerative colitis mouse model assessed as increase in goblet cells in colon tissue at 0.2 to 0.6 mg/kg, ip treated every 72 hrs for 9 days by H and E staining based analysis. It counts as functional, organism-based. The note with it: dose 0.2-0.6 mg/kg, time 9.0 day. An outline of the steps:
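Colons were taken on day 9 from 2.5% DSS-fed mice (DSS days 1–7). Dosing was i.p. 0.2 or 0.6 mg kg−1 in 50% PEG300 on days 2, 5, 8. H&E-stained sections imaged at ×20 and scored for inflammatory infiltration, goblet cell depletion and crypt loss.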

Experiment [10] concerns Mus musculus. The experiment is described as follows: Anti-colitis activity against DSS-induced ulcerative colitis mouse model assessed as increase in colon length at 0.2 to 0.6 mg/kg, ip treated every 72 hrs for 9 days. It counts as functional, organism-based. The note with it: dose 0.2-0.6 mg/kg, time 9.0 day. An outline of the steps:
as §3

Experiment [11] addresses NACHT, LRR and PYD domains-containing protein 3 (Mus musculus, UniProt Q8R4B8). The experiment is described as follows: Inhibition of NLRP3 inflammasome activation in mouse J774.A1 cells assessed as reduction in LPS-stimulated IL-1beta level pretreated for 1 hr followed by nigericin treatment for 1 hr by ELISA. In kind it is cell-based. The method, boiled down:
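J774A.1 cells (DMEM, 10% FBS) primed with LPS 1 μg mL−1 for 5 h, compound 1 h, then nigericin 10 μM for 1 h. Supernatant IL-1β by ELISA; IC50 from three separate determinations.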

Experiment [12] deals with Colon. The experiment can be described thus: Anti-colitis activity against DSS-induced ulcerative colitis mouse model assessed as decrease in IL-1beta level in colon tissue at 0.2 to 0.6 mg/kg, ip treated every 72 hrs for 9 days by ELISA. The note with it: dose 0.2-0.6 mg/kg, time 9.0 day. In kind it is functional, organism-based. The method, boiled down: as §4

Active and inactive are the calls of the source. No cut-off for these calls is given here.

NACHT, LRR and PYD domains-containing protein 3 (Mus musculus), sequence (Q8R4B8 whole entry, the tested form may be a part): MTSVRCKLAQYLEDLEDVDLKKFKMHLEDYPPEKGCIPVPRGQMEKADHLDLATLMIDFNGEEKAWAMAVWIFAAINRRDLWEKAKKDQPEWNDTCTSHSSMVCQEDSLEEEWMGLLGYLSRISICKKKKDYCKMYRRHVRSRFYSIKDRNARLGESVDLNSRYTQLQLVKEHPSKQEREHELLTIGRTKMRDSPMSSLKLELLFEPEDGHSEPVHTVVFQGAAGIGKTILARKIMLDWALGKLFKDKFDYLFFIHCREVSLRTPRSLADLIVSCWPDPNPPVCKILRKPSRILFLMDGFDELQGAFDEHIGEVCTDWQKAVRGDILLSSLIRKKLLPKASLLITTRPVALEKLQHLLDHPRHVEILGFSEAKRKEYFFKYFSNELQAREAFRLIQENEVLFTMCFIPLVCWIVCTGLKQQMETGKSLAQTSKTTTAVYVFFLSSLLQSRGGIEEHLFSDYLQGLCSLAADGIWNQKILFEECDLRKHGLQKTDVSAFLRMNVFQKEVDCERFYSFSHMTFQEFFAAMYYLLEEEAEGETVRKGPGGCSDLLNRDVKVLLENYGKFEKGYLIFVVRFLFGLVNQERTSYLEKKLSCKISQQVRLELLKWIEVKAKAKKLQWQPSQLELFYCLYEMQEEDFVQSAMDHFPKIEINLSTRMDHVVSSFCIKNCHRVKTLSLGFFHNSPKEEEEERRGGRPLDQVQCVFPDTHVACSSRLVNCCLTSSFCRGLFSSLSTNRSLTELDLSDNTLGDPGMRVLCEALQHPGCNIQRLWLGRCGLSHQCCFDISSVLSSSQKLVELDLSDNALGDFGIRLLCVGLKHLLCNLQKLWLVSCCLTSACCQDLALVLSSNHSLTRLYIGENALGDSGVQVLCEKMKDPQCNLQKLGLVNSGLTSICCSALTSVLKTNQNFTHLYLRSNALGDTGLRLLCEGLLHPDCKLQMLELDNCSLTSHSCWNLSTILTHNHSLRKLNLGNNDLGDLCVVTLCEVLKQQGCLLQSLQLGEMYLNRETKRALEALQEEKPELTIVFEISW
NACHT, LRR and PYD domains-containing protein 3, sequence (Q8R4B8 whole entry, the tested form may be a part): as above
NLR family CARD domain-containing protein 4 (Mus musculus), sequence (Q3UP24 whole entry, the tested form may be a part): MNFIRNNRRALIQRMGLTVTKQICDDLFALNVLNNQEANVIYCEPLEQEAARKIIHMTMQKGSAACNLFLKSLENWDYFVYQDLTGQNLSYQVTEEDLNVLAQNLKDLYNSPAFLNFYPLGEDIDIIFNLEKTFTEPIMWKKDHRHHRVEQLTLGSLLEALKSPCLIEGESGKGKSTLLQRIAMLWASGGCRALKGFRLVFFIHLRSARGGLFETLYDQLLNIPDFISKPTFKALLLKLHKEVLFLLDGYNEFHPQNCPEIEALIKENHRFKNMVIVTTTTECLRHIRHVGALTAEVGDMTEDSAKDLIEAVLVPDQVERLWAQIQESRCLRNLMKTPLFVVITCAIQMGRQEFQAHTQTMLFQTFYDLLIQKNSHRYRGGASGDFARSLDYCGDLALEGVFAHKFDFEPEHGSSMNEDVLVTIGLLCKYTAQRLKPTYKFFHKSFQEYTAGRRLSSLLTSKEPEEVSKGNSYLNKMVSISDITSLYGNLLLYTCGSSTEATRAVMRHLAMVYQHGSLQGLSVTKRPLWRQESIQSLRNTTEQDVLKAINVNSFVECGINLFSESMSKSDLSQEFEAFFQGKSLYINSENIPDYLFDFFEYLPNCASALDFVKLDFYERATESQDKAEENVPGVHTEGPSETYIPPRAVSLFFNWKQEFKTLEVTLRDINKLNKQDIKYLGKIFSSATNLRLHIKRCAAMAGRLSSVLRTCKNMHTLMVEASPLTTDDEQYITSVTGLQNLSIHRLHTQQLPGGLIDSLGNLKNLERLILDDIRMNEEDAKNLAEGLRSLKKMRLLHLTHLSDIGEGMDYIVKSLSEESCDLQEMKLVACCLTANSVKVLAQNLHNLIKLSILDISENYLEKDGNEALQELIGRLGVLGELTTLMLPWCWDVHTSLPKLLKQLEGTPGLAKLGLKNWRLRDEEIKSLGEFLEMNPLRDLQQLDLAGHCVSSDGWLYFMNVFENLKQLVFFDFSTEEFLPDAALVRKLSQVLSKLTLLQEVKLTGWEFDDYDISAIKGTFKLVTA
Signal transducer and activator of transcription 3 (Mus musculus), sequence (P42227 whole entry): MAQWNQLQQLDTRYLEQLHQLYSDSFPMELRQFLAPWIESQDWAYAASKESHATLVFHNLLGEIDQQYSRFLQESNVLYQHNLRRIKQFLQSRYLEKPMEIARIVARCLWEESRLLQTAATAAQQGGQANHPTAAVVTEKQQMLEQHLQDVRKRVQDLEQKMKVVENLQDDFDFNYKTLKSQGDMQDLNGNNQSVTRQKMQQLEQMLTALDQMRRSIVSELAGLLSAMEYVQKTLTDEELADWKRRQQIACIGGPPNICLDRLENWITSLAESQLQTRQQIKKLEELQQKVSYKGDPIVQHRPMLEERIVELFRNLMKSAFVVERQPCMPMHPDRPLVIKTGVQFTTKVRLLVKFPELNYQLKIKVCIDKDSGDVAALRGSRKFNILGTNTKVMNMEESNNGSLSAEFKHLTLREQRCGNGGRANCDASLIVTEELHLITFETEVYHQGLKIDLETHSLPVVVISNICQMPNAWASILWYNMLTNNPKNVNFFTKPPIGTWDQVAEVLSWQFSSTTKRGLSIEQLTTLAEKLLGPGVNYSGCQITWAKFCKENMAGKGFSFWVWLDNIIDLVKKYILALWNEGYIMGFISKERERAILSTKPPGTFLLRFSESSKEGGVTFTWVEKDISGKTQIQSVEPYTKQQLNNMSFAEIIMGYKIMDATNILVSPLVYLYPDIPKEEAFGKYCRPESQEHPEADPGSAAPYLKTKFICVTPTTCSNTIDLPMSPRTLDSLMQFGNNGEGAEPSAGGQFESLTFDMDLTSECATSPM

As a reminder, the IC50 is the concentration at which inhibition is half-maximal. In the case of `Cc1cc(/C=C/C(=O)c2ccc(C(=O)N[C@@H](Cc3ccccc3)C(=O)N[C@@H](CC(C)C)B(O)O)cc2)cc(C)c1O`, the inhibition entry in experiment [1] and in [2] was “inactive” each time. Besides, the outcome with Mus musculus [3], in the experiment on Mus musculus [7], in the experiment on Intestine, with Colon [9], with Mus musculus [10] and in the experiment on Colon [12] was Active. Further, the inhibition entry (in experiment [4]; in [5]; in [8]; in the experiment on J774.A1) was “Active” in each case. In the experiment on Colon [6], the outcome was inactive. Also, in [11], the IC50 is 130 nM.

The record behind these values is ChEMBL document CHEMBL5357044, “Discovery of a dual-acting inhibitor of interleukin-1β and STATs for the treatment of inflammatory bowel disease” (RSC Med Chem, 2024).
